{
  "source": "paper PMC5453637",
  "about": "(Translational research : the journal of laboratory and …, 2016)",
  "key": {"human wild-type CFTR [1]": {"target": "T1, human wild-type CFTR (Homo sapiens, UniProt P13569)", "T1 sequence (P13569 whole entry)": "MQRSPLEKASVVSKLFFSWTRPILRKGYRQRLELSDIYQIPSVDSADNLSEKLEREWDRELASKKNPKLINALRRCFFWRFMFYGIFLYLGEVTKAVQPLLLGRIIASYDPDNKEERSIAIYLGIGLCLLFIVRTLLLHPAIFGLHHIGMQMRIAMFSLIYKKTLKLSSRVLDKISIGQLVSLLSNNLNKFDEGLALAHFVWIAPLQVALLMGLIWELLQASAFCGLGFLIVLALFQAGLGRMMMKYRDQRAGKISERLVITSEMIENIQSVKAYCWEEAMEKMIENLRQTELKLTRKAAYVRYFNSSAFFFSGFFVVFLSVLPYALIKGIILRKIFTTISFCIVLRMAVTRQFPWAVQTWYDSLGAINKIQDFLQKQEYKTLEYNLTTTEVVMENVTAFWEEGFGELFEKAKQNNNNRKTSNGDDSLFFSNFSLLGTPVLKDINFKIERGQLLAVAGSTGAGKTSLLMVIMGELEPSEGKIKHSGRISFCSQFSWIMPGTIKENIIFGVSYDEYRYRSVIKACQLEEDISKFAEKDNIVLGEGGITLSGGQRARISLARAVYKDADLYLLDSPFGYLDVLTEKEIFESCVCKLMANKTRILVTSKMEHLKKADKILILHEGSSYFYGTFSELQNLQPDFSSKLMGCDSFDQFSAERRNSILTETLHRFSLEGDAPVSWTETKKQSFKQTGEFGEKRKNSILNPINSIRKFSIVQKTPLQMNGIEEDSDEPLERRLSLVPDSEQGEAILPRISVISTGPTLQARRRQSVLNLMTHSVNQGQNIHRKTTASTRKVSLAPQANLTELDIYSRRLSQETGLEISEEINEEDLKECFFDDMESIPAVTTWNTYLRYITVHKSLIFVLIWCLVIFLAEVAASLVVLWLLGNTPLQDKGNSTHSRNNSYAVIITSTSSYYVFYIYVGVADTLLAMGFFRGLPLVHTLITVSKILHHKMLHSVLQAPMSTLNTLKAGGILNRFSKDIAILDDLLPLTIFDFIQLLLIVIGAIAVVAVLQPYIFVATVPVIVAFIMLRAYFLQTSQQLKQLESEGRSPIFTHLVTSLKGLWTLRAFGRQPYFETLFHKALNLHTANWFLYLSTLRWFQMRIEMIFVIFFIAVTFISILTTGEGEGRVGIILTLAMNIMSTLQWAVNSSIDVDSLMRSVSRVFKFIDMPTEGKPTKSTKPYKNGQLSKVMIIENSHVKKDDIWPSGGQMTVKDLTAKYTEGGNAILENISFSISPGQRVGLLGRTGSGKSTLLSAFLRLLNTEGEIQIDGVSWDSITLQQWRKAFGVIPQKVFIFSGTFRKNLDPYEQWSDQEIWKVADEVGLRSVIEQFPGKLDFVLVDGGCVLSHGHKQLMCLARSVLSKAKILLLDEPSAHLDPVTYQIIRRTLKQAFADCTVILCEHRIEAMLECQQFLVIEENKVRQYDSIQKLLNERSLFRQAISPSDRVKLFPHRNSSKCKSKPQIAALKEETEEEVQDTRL", "test": "Plate reader assay of CFTR activity", "assay_type": "cell-based", "conditions": "read-out: EC50 CFTR activation; as stated in abstract", "procedure,_shortened": "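FRT cells co-expressing human wild-type CFTR and YFP-H148Q were plated at 20,000 cells/well and used 24–48 h later. After 3 PBS washes, cells were incubated 10 min with test compound plus 125 nM forskolin. Fluorescence was recorded 2 s at baseline, then 12 s after adding PBS with 137 mM Cl⁻ replaced by I⁻. Initial iodide influx rate came from exponential regression. EC50 was taken from full concentration-dependence data, n=3.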"}, "human wild-type CFTR [2]": {"target": "T1, human wild-type CFTR", "test": "Whole-cell patch-clamp in FRT cells", "assay_type": "cell-based"}, "human wild-type CFTR [3]": {"target": "T1, human wild-type CFTR", "test": "Inside-out patch-clamp", "assay_type": "biochemical", "conditions": "1 μM, after submaximal ATP and catalytic subunit of protein kinase A", "procedure,_shortened": "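Inside-out macro-patches were taken from FRT cells stably expressing human wild-type CFTR using large pipette tips (3–5 MΩ). Pipette: 150 mM NMDG-Cl, 3 CaCl2, 2 MgCl2, 10 Na-HEPES, pH 7.3. Test compound (1 μM) followed. Steps of 600 ms ran −100 to +100 mV in 20 mV increments from −60 mV holding, 4 s apart; filtered 1 kHz, sampled 5 kHz. Three experiment sets.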"}, "cellular cAMP [4]": {"test_system": "cellular cAMP", "test": "cAMP immunoassay in FRT cells", "assay_type": "cell-based, rat", "conditions": "10 μM, 10 min, alone or with 90 nM forskolin", "procedure,_shortened": "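FRT cells in 12-well plates received vehicle, 10 μM test compound with or without 90 nM forskolin, or 20 μM forskolin alone, for 10 min at 37°C. Cells were lysed by freeze-thaw and centrifuged (600g, 10 min, 4°C). cAMP was measured by immunoassay.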"}, "cellular cGMP": {"test_system": "cellular cGMP", "test": "cGMP immunoassay in FRT cells", "assay_type": "cell-based, rat", "conditions": "10 μM, 10 min", "procedure,_shortened": "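FRT cells received 10 μM test compound or vehicle for 10 min at 37°C. They were lysed by freeze-thaw and cleared by centrifugation (600g, 10 min, 4°C). cGMP was measured by immunoassay.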"}, "cytoplasmic Ca^2+": {"test_system": "cytoplasmic Ca^2+", "test": "Cytoplasmic calcium measurement", "assay_type": "cell-based, rat", "conditions": "10 μM, 2 min, added alone", "procedure,_shortened": "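FRT cells were loaded with Fluo-4 NW 48 h after plating. They were pretreated 2 min with 10 μM test compound or vehicle, then given 100 μM ATP as calcium agonist. Cytoplasmic Ca2+ was read as Fluo-4 fluorescence (ex/em 494/516 nm) in a plate reader with syringe pumps.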"}, "[5]": {"test": "Stability in simulated gastric fluid", "assay_type": "physicochemical", "conditions": "10 μM, pH 2, 37°C, 3 hour", "procedure,_shortened": "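Test compound (10 μM) was incubated 0 or 3 h at 37°C in simulated gastric fluid (NaCl, 0.7% HCl, pH 2). Remaining compound was measured by LC/MS chromatography. n=3.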"}, "[6]": {"test": "In vitro metabolic stability in human liver microsomes", "assay_type": "in vitro ADME", "conditions": "1 mM NADPH, 37°C", "procedure,_shortened": "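Test compound was incubated at 37°C for specified times with human liver microsomes (1 mg protein/mL) in 100 mM potassium phosphate with 1 mM NADPH. Samples were chilled on ice and extracted with ice-cold ethyl acetate. Supernatant was dried, redissolved in acetonitrile:water 3:1 and quantified by LC/MS: 5–95% acetonitrile gradient over 16 min, 0.2 mL/min, ESI(+), m/z 100–1500.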"}, "[7]": {"test_system": "scopolamine-induced constipation", "test": "Scopolamine-induced mouse model of acute constipation", "assay_type": "in vivo, mice", "procedure,_shortened": "(§1)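 Female CD1 mice, 8–10 weeks, were made constipated with loperamide 0.3 mg/kg ip or scopolamine 0.5 mg/kg ip. Test compound 10 mg/kg (saline with 5% DMSO and 10% Kolliphor HS 15) or vehicle was given ip or orally, 1 h before or 1 h after the inducer. Mice sat in metabolic cages with food and water. Stool was collected 3 h for weight, pellet number and water content (dried 80°C, 24 h). n=4 mice/group.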"}, "[8]": {"test_system": "loperamide-induced constipation", "test": "Loperamide-induced mouse model of constipation", "assay_type": "in vivo, mice", "procedure,_shortened": "as §1"}, "C3H/HeJ mice": {"test_system": "C3H/HeJ mice", "test": "Genetic mouse model of chronic constipation", "assay_type": "in vivo"}, "C3H/HeOuJ mice": {"test_system": "C3H/HeOuJ mice", "test": "Wild-type control mice", "assay_type": "in vivo", "conditions": "10 mg/kg", "procedure,_shortened": "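Female C3H/HeJ (Tlr4 mutant, chronically constipated) and background C3H/HeOuJ mice, 8–11 weeks, were studied as paired animals. They received test compound 10 mg/kg orally in saline with 5% DMSO and 10% Kolliphor HS 15, or vehicle, at zero time, then went into metabolic cages. Stool was collected 4 h for weight, pellet count and water content ([wet − dry]/wet after drying 80°C, 24 h). n=10 mice/group.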"}, "[9]": {"test_system": "enteroids generated from normal human duodenum and jejunum", "test": "Swelling measurements in human enteroids", "assay_type": "cell-based", "procedure,_shortened": "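Enteroids came from adult duodenal/jejunal endoscopic biopsies, grown on coverglass dishes. Medium was replaced with Advanced DMEM/F12 and cytoplasm labelled with calcein green-AM, 1 h at 37°C. Forskolin was added, […], and/or test compound at 5 μM; test compound went in 10 min before forskolin when combined. Confocal images were taken every 10 min at 37°C, 5% CO2. Result was percent increase in enteroid area over initial area, e.g. at 40 min.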"}, "cellular cAMP [10]": {"test_system": "cellular cAMP", "conditions": "cited from earlier work"}, "[11]": {"test_system": "loperamide-induced constipation", "conditions": "cited from earlier work"}, "[12]": {"conditions": "cited from earlier work"}, "[13]": {"conditions": "mice, rapid hepatic metabolism; cited from earlier work"}, "CFTR-deficient mice": {"test_system": "CFTR-deficient mice", "conditions": "cited from earlier work"}},
  "note": "Values joined by “and” are separate entries in the source; they are usually repeats but may differ in a detail not shown here. Identical values can stand only once.",
  "data": [
    {"compound": "Nc1ccc([N+](=O)[O-])cc1-c1nc2ccccc2n(Cc2ccccc2)c1=O", "note": "[CFTRact-J027]", "values": [
      {"measurement": "EC50", "setting": "human wild-type CFTR [1]", "result": "~200", "unit": "nM"},
      {"measurement": "Increase of CFTR activity (whole-cell current)", "setting": "human wild-type CFTR [2]; 1 μM extracellular, after 150 nM forskolin (~25% maximal stimulation)", "result": "more than 4 fold"},
      {"measurement": "CFTR activity in inside-out patch", "setting": "human wild-type CFTR [3]", "result": "strongly increased CFTR activity"},
      {"measurement": "Cellular cAMP", "setting": "cellular cAMP [4]", "result": "did not elevate cellular cAMP"},
      {"measurement": "Cellular cGMP", "setting": "cellular cGMP", "result": "did not elevate cellular cGMP"},
      {"measurement": "Cytoplasmic Ca^2+", "setting": "cytoplasmic Ca^2+", "result": "nor did it elevate cytoplasmic Ca^2+"},
      {"measurement": "Stability in simulated gastric fluid", "setting": "[5]", "result": "no compound degradation"},
      {"measurement": "Elimination half-life in human hepatic microsomes", "setting": "[6]; 1 mg protein/mL, CFTRact-J027 as printed", "result": "~ 35 min and 35 min"},
      {"measurement": "Compound remaining at 60 minutes", "setting": "[6]; human hepatic microsomes", "result": 34, "unit": "%"},
      {"measurement": "Efficacy on stool parameters, given after development of constipation", "setting": "[7]; 10 mg/kg ip, 1 hour after scopolamine", "result": "effective"},
      {"measurement": "Efficacy on stool parameters, given orally after development of constipation", "setting": "[7]; 10 mg/kg po, 1 hour after scopolamine", "result": "not effective"},
      {"measurement": "Stool parameters (3-hour stool weight, pellet number, water content)", "setting": "[7]; 10 mg/kg po, 1 hour before scopolamine 0.5 mg/kg ip", "result": "normalization of stool parameters"},
      {"measurement": "Duration of effect", "setting": "[7]; in mice", "result": "3 to 4", "unit": "h"},
      {"measurement": "Efficacy on stool parameters, given after development of constipation", "setting": "[8]; 10 mg/kg ip, 1 hour after loperamide 0.3 mg/kg ip", "result": "effective"},
      {"measurement": "Efficacy on stool parameters, given orally after development of constipation", "setting": "[8]; 10 mg/kg po, 1 hour after loperamide", "result": "not effective"},
      {"measurement": "Whole-gut transit time", "setting": "C3H/HeJ mice; 10 mg/kg ip", "result": "normalized"},
      {"measurement": "4-hour stool weight, pellet number, and water content", "setting": "C3H/HeJ mice; 10 mg/kg oral", "result": "to the level of wild-type controls"},
      {"measurement": "Stool parameters or whole-gut transit time in wild-type control mice", "setting": "C3H/HeOuJ mice", "result": "did not affect"},
      {"measurement": "Enteroid size, compound alone", "setting": "[9]; 5 μM, 40 minutes, human jejunal enteroids, no forskolin", "result": "Little or no change"},
      {"measurement": "Enteroid swelling response to low forskolin after pretreatment", "setting": "[9]; 0.1 or 0.2 μM forskolin, pretreatment 10 minutes with CFTRact-J027, duodenum and jejunum", "result": "increased"},
      {"measurement": "Swelling response relative to maximal (5 μM) forskolin", "setting": "[9]; human enteroids", "result": "approximately 50%"},
      {"measurement": "Cellular cAMP concentration (prior data)", "setting": "cellular cAMP [10]", "result": "does not elevate cellular cAMP concentration"},
      {"measurement": "Stool output, stool water content, and intestinal transit", "setting": "[11]; acute constipation produced by loperamide", "result": "normalized"},
      {"measurement": "ED50 orally administered, loperamide model", "setting": "[11]; oral, mice", "result": 0.5, "unit": "mg/kg"},
      {"measurement": "Blood counts, serum chemistries, and lung water content", "setting": "[12]; chronic oral high-dose, mice", "result": "no effect"},
      {"measurement": "Toxicity", "setting": "[12]", "result": "showed no toxicity"},
      {"measurement": "Systemic exposure following oral administration", "setting": "[13]", "result": "minimal systemic exposure"},
      {"measurement": "Effect in CFTR-deficient mice", "setting": "CFTR-deficient mice", "result": "no effect"}
    ]},
    {"compound": "C=C[C@@]1(C)CC(=O)[C@]2(O)[C@@]3(C)[C@@H](O)CCC(C)(C)[C@@H]3[C@H](O)[C@H](OC(C)=O)[C@@]2(C)O1", "note": "[forskolin, reference compound]", "values": [
      {"measurement": "Enteroid area, forskolin alone", "setting": "[9]; 0.3 μM forskolin, 40 minutes, human jejunal enteroids", "result": "small increase in area"}
    ]},
    {"compound": "CFTRinh-172 [reference compound]", "values": [
      {"measurement": "Block of currents activated by forskolin and CFTRact-J027", "setting": "human wild-type CFTR [2]; 10 μM", "result": "blocked"}
    ]}
  ]
}
